Test results as given in article PMC10120451 (Journal of Enzyme Inhibition and Medicinal Chemistry, 2023).
Values after ≈ are worked out from the molar mass of the structure shown.

Experiments:
[1] = biological target: PDIA1a domain (residues 18–137) of human PDIA1 (Homo sapiens, UniProt P07237); experiment: Insulin turbidity assay with recombinant PDIA1a domain; format: biochemical; details: read-out: PDIA1a IC50 (insulin reduction); PDIA1a domain 8 µg/ml
In short: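 PDIA1a domain (human residues 18–137) was expressed in E. coli BL21(DE3) with an N-terminal His6-tag/TEV site, then purified by Ni affinity and size exclusion. Turbidity assay: 8 µg/ml protein in 0.1 mM potassium phosphate pH 7.6 and 2 mM EDTA, with 0.08 mM DTT during preincubation. Insulin with DTT was added to final 0.15 mM insulin and 0.16 mM DTT.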

[2] = tested on: CaCo-2 cells; experiment: 72 h proliferation inhibition test; format: cell-based, human; details: SRB
[3] = tested on: HT-29 cells; experiment: 72 h proliferation inhibition test; format: cell-based, human; details: SRB
[4] = Basal cytotoxicity test, neutral red uptake; format: cell-based; details: mouse, Balb/c 3T3 mouse embryo fibroblast cells
[5] = biological target: recombinant human PDIA1 (Homo sapiens, UniProt P07237); experiment: Enzymatic insulin reduction; format: biochemical; details: for IC50: PDIA1 IC50, insulin reduction assay, full-length PDIA1 6 µg/ml (96 nM), pH 7.6, 37 °C
Chain of recombinant human PDIA1 (P07237 18-508): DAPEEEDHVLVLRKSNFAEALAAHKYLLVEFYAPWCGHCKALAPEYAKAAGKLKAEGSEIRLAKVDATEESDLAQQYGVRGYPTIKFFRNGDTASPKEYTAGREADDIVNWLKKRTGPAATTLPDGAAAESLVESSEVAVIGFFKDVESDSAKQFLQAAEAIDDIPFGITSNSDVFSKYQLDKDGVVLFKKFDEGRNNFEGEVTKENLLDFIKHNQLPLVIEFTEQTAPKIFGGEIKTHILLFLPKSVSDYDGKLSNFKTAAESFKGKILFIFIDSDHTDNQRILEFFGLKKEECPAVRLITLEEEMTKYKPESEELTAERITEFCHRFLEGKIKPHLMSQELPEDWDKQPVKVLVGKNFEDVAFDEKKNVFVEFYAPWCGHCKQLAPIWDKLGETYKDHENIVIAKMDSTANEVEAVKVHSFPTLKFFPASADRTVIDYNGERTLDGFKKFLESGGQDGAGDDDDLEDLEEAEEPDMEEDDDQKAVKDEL

[6] = biological target: T1, recombinant human PDIA3 (Homo sapiens, UniProt P30101); experiment: Enzymatic insulin reduction; format: biochemical
T1 sequence (P30101 25-505): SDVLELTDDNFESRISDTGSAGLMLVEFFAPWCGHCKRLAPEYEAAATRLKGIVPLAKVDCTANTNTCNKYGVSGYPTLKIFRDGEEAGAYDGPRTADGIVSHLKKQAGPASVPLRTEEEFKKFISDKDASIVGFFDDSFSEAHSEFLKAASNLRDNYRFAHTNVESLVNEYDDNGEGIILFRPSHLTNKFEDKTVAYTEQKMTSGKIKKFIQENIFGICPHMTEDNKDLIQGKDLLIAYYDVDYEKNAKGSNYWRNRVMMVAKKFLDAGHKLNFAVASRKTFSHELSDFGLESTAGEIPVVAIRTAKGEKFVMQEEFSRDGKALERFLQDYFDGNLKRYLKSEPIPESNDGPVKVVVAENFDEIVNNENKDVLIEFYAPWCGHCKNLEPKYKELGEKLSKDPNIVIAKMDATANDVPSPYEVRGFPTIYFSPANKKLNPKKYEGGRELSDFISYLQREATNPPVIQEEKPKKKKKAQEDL
In short: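 Recombinant human PDIA3 (E. coli-expressed), 12 µg/ml (205 nM), was preincubated with test compound in 0.1 mM phosphate buffer pH 7.6, 2 mM EDTA and 0.08 mM DTT. Final DMSO was below 1%. Reaction was started with insulin plus DTT (final 0.15 mM insulin, 0.16 mM DTT). β-chain aggregation turbidity was read at 650 nm for 60 min at 37 °C.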

[7] = tested on: arterial thrombosis; experiment: Rat model of arterial thrombosis; format: in vivo; details: intravenously, 10 min prior to induction of arterial thrombosis, rats
In short: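 Wistar rats were anaesthetised with pentobarbital (40 mg/kg i.p.) on a 37 °C heated table. Right common carotid artery was stimulated at 1 mA for 10 min via an anode under the artery and a subcutaneous hind-limb cathode.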

Chain of PDIA1a domain (residues 18–137) of human PDIA1 (P07237 18-137): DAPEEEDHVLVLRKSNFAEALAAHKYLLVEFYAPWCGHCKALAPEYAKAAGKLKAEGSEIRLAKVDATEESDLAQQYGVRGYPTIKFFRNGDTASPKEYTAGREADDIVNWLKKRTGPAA

Compound: COc1ccc(N2C(=O)/C(=C\c3ccc([N+](=O)[O-])s3)SC2=S)cc1 [CCF642]
- IC50 [1]: 13 ± 0.6 µM
- IC50, 72-h antiproliferative assay, CaCo-2 [2]: 0.41 ± 0.1 mg/L (≈ 1.08 µM)
- IC50, 72-h antiproliferative assay, HT-29 [3]: 0.41 ± 0.05 mg/L (≈ 1.08 µM)

Compound: Cc1ccc(S(=O)(=O)N2CC2C=O)cc1 (stereo not drawn) [Compound C-3262, 1-(p-tolylsulphonyl)aziridine-2-carbaldehyde]
- IC50 at 24 h [4]: 4 ± 0.2 µM

Compound: CC(=O)C1CN1S(=O)(=O)c1ccc(C)cc1 (stereo not drawn) [Compound C-3263, 1-[1-(p-tolylsulphonyl)aziridin-2-yl]ethanone]
- IC50 [5]: 15.6 ± 0.8 µM
- IC50 at 24 h [4]: 8 ± 1 µM

Compound: CCCCc1ccc(S(=O)(=O)N2CC2C(C)=O)cc1 (stereo not drawn) [Compound C-3272, 1-[1–(4-Butylphenyl)sulphonylaziridin-2-yl]ethanone]
- IC50 at 24 h [4]: < 1 µM

Compound: CCCCc1ccc(S(=O)(=O)N2CC2C=O)cc1 (stereo not drawn) [Compound C-3273, 1–(4-Butylphenyl)sulphonylaziridine-2-carbaldehyde]
- IC50 [5]: 3.2 ± 0.2 µM
- IC50 [6]: 5.4 ± 0.2 µM
- IC50 at 24 h [4]: < 1 µM

Compound: Cc1ccc(S(=O)(=O)N2CC2C#N)cc1 (stereo not drawn) [Compound C-3314, 1-(p-tolylsulphonyl)aziridine-2-carbonitrile]
- IC50 [6]: 188 ± 7.5 µM
- IC50 at 24 h [4]: 52 ± 3 µM

Compound: Cc1ccc(S(=O)(=O)N2CC2C(=O)O)cc1 (stereo not drawn) [Compound C-3612, Lithium 1-tosylaziridine-2-carboxylate]
- IC50 at 24 h [4]: 2610 ± 89 µM

Compound: O=C(C1CC1)N1CCN(Cn2sc3ccccc3c2=O)CC1 [LOC14]
- IC50, 72-h antiproliferative assay, CaCo-2 [2]: 9.12 ± 3.4 mg/L (≈ 28.7 µM)
- IC50, 72-h antiproliferative assay, HT-29 [3]: 12.64 ± 8.4 mg/L (≈ 39.8 µM)

Compound: NC(=O)C1CN1 (stereo not drawn) [Leakadine, 2-carbamoylaziridine]
- inhibition at 1000 µM ([5]; read-out: Inhibition of PDIA1 activity): ~30%

Compound: O=c1c(O[C@@H]2O[C@H](CO)[C@@H](O)[C@H](O)[C@H]2O)c(-c2ccc(O)c(O)c2)oc2cc(O)cc(O)c12 [isoquercetin]
- effect on arterial thrombus formation (thrombus weight) [7]: only tended to reduce thrombosis

Compound: C[C@@H]1O[C@@H](OC[C@H]2O[C@@H](Oc3c(-c4ccc(O)c(O)c4)oc4cc(O)cc(O)c4c3=O)[C@H](O)[C@@H](O)[C@@H]2O)[C@H](O)[C@H](O)[C@H]1O [rutin]
- IC50 [5]: 4 ± 0.3 µM
- IC50 [6]: > 200 µM
- effect on arterial thrombus formation (thrombus weight) [7]: significantly inhibited arterial thrombus formation

Compound: PACMA31
- IC50 [1]: 18.3 ± 0.7 µM
